ChEMBL document CHEMBL1649139, “A novel gene, erm(41), confers inducible macrolide resistance to clinical isolates of Mycobacterium abscessus but is absent from Mycobacterium chelonae” (2009)
≈ marks a conversion by molar mass, not a printed value.

Experiments:
Assay type in all cases: functional
[1] = system: Mycobacteroides abscessus; test: Antimicrobial activity against Mycobacterium abscessus isolate MC724 at day 3 preincubated with 0.1 ug/ml erythromycin for 3 days by broth microdilution method
In short: (§1)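 To test inducible resistance, cultures were preincubated for 3 days in clarithromycin or erythromycin, within 0.01–1 μg/ml. The period was set so cultures passed at least two generations, judged by turbidity increase. Clarithromycin MIC was then determined by CLSI-conforming broth microdilution and read on the stated day, from day 3 up to 14.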

[2] = system: Mycobacteroides abscessus; test: Antimicrobial activity against Mycobacterium abscessus isolate MC1082 at day 14 by broth microdilution method; details: isolate MC1082, 336 h
In short: (§2)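 Clarithromycin MIC by CLSI-conforming broth microdilution. Before testing, cultures were preincubated for 3 days, either in medium alone or in clarithromycin or erythromycin (tested range 0.01–1 μg/ml). Preincubation ran for at least two generations, judged by turbidity increase. Plates were read on day 3 and on extended incubation at days 5 to 14.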

[3] = system: Mycobacteroides abscessus; test: Antimicrobial activity against Mycobacterium abscessus isolate MC958 at day 7 preincubated with 0.1 ug/ml for 3 days by broth microdilution method
[4] = system: Mycobacteroides abscessus; test: Antimicrobial activity against Mycobacterium abscessus isolate MC1082 at day 14 preincubated with 0.1 ug/ml erythromycin for 3 days by broth microdilution method; in short: as §2
[5] = system: Mycobacteroides abscessus; test: Antimicrobial activity against Mycobacterium abscessus isolate MC1082 at day 5 preincubated with 0.1 ug/ml for 3 days by broth microdilution method; in short: as §2
[6] = system: Mycobacteroides abscessus; test: Antimicrobial activity against Mycobacterium abscessus isolate MC720 at day 5 by broth microdilution method; details: isolate MC720, 120 h
In short: (§3)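 Clarithromycin MIC by broth microdilution following CLSI guidelines. Before testing, organisms were preincubated for 3 days in medium alone or in clarithromycin or erythromycin (0.01–1 μg/ml), long enough for at least two generations judged by turbidity increase. MICs were read on day 3 and again on extended incubation out to day 14.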

[7] = system: Mycobacteroides abscessus; test: Antimicrobial activity against Mycobacterium abscessus isolate MC724 at day 9 preincubated with 0.1 ug/ml erythromycin for 3 days by broth microdilution method; in short: as §1
[8] = system: Mycobacteroides abscessus; test: Antimicrobial activity against Mycobacterium abscessus isolate MC1448 at day 9 preincubated with 0.1 ug/ml for 3 days by broth microdilution method; in short: as §3
[9] = system: Mycobacteroides abscessus; test: Antimicrobial activity against Mycobacterium abscessus isolate MC724 at day 3 by broth microdilution method; details: isolate MC724, 72 h
In short: (§4)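 Clarithromycin MIC by broth microdilution following CLSI guidelines. Organisms were preincubated […], for 3 days before the assay. This allowed at least two generations, judged by the rise in turbidity. The MIC was read at the stated day, with incubation extended from day 3 to as long as 14 days.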

[10] = system: Mycobacteroides abscessus; test: Antimicrobial activity against Mycobacterium abscessus isolate MC719 at day 3 preincubated with 0.1 ug/ml erythromycin for 3 days by broth microdilution method; in short: as §3
[11] = system: Mycobacteroides abscessus; test: Antimicrobial activity against Mycobacterium abscessus isolate MC958 at day 3 by broth microdilution method; details: isolate MC958, 72 h; in short: as §4
[12] = system: Mycobacteroides abscessus; test: Antimicrobial activity against Mycobacterium abscessus isolate MC723 at day 3 by broth microdilution method; details: isolate MC723, 72 h; in short: as §3
[13] = system: Mycobacteroides abscessus; test: Antimicrobial activity against Mycobacterium abscessus isolate MC720 at day 7 preincubated with 0.1 ug/ml erythromycin for 3 days by broth microdilution method; in short: as §3
[14] = system: Mycobacteroides abscessus; test: Antimicrobial activity against Mycobacterium abscessus isolate MAB30 at day 3 preincubated with 0.1 ug/ml for 3 days by broth microdilution method; in short: as §2
[15] = system: Mycobacteroides abscessus; test: Antimicrobial activity against Mycobacterium abscessus isolate MC720 at day 5 preincubated with 0.1 ug/ml erythromycin for 3 days by broth microdilution method
In short: (§5)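 Clinical M. abscessus isolates were preincubated for 3 days, either in medium alone or in clarithromycin or erythromycin at 0.01 to 1 μg/ml, allowing at least two generations of growth judged by turbidity. The clarithromycin MIC was then determined by CLSI-conforming broth microdilution, with plates read on day 3 and on extended incubation (days 5 to 14).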

[16] = system: Mycobacteroides abscessus; test: Antimicrobial activity against Mycobacterium abscessus isolate MC958 at day 5 preincubated with 0.1 ug/ml for 3 days by broth microdilution method; in short: as §5
[17] = system: Mycobacteroides abscessus; test: Antimicrobial activity against Mycobacterium abscessus isolate MAB30 at day 9 preincubated with 0.1 ug/ml erythromycin for 3 days by broth microdilution method; in short: as §2
[18] = system: Mycobacteroides abscessus; test: Antimicrobial activity against Mycobacterium abscessus isolate MC879 at day 7 preincubated with 0.1 ug/ml for 3 days by broth microdilution method; in short: as §1
[19] = system: Mycobacteroides abscessus; test: Antimicrobial activity against Mycobacterium abscessus isolate MC724 at day 9 preincubated with 0.1 ug/ml for 3 days by broth microdilution method; in short: as §1
[20] = system: Mycobacteroides abscessus; test: Antimicrobial activity against Mycobacterium abscessus isolate MC724 at day 14 by broth microdilution method; details: isolate MC724, 336 h; in short: as §3
[21] = system: Mycobacteroides abscessus; test: Antimicrobial activity against Mycobacterium abscessus isolate MC1028 at day 9 preincubated with 0.1 ug/ml erythromycin for 3 days by broth microdilution method; in short: as §2
[22] = system: Mycobacteroides abscessus; test: Antimicrobial activity against Mycobacterium abscessus isolate MC958 at day 3 preincubated with 0.1 ug/ml erythromycin for 3 days by broth microdilution method; in short: as §1
[23] = system: Mycobacteroides abscessus; test: Antimicrobial activity against Mycobacterium abscessus isolate MC879 at day 14 by broth microdilution method; details: isolate MC879, 336 h; in short: as §4
[24] = system: Mycobacteroides abscessus; test: Antimicrobial activity against Mycobacterium abscessus isolate MC1448 at day 5 preincubated with 0.1 ug/ml erythromycin for 3 days by broth microdilution method; in short: as §3
[25] = system: Mycobacteroides abscessus; test: Antimicrobial activity against Mycobacterium abscessus isolate MC723 at day 14 preincubated with 0.1 ug/ml erythromycin for 3 days by broth microdilution method; in short: as §3
[26] = system: Mycobacteroides abscessus; test: Antimicrobial activity against Mycobacterium abscessus isolate MC1028 at day 14 preincubated with 0.1 ug/ml erythromycin for 3 days by broth microdilution method; in short: as §2
[27] = system: Mycobacteroides abscessus; test: Antimicrobial activity against Mycobacterium abscessus isolate MAB30 at day 14 preincubated with 0.1 ug/ml for 3 days by broth microdilution method; in short: as §2
[28] = system: Mycobacteroides abscessus; test: Antimicrobial activity against Mycobacterium abscessus isolate MC1448 at day 3 by broth microdilution method; details: isolate MC1448, 72 h; in short: as §2
[29] = system: Mycobacteroides abscessus; test: Antimicrobial activity against Mycobacterium abscessus isolate MC879-2 at day 14 preincubated with 0.1 ug/ml for 3 days by broth microdilution method
[30] = system: Mycobacteroides abscessus; test: Antimicrobial activity against Mycobacterium abscessus isolate MC1448 at day 5 preincubated with 0.1 ug/ml for 3 days by broth microdilution method; in short: as §3
[31] = system: Mycobacteroides abscessus; test: Antimicrobial activity against Mycobacterium abscessus isolate MAB30 at day 5 by broth microdilution method; details: isolate MAB30, 120 h; in short: as §2
[32] = system: Mycobacteroides abscessus; test: Antimicrobial activity against Mycobacterium abscessus isolate MAB30 at day 14 by broth microdilution method; details: isolate MAB30, 336 h; in short: as §2
[33] = system: Mycolicibacterium smegmatis; test: Antimicrobial activity against Mycobacterium smegmatis transformed with erm allele Mycobacterium abscessus isolate MC958 by broth microdilution method
[34] = system: Mycobacteroides abscessus; test: Antimicrobial activity against Mycobacterium abscessus isolate MC879-2 at day 14 preincubated with 0.1 ug/ml erythromycin for 3 days by broth microdilution method
[35] = system: Mycobacteroides abscessus; test: Antimicrobial activity against Mycobacterium abscessus isolate MC1082 at day 3 by broth microdilution method; details: isolate MC1082, 72 h; in short: as §2

## CC[C@H]1OC(=O)[C@H](C)[C@@H](O[C@H]2C[C@@](C)(OC)[C@@H](O)[C@H](C)O2)[C@H](C)[C@@H](O[C@@H]2O[C@H](C)C[C@H](N(C)C)[C@H]2O)[C@](C)(OC)C[C@@H](C)C(=O)[C@H](C)[C@@H](O)[C@]1(C)O [CLARITHROMYCIN]
[1]
  MIC: ≤ 0.5 µg/mL
[2]
  MIC: ≤ 0.5 µg/mL
[3]
  MIC: > 32 µg/mL
[4]
  MIC: ≤ 0.5 µg/mL
[5]
  MIC: ≤ 0.5 µg/mL
[6]
  MIC: 1 µg/mL (≈ 1.34 µM)
[7]
  MIC: > 32 µg/mL
[8]
  MIC: > 32 µg/mL
[9]
  MIC: ≤ 0.5 µg/mL
[10]
  MIC: ≤ 0.5 µg/mL
[11]
  MIC: ≤ 0.5 µg/mL
[12]
  MIC: ≤ 0.5 µg/mL
[13]
  MIC: > 32 µg/mL
[14]
  MIC: ≤ 0.5 µg/mL
[15]
  MIC: 4 µg/mL
[16]
  MIC: 4 µg/mL (≈ 5.35 µM)
[17]
  MIC: ≤ 0.5 µg/mL
[18]
  MIC: > 32 µg/mL
[19]
  MIC: > 32 µg/mL
[20]
  MIC: > 32 µg/mL
[21]
  MIC: ≤ 0.5 µg/mL
[22]
  MIC: ≤ 0.5 µg/mL
[23]
  MIC: > 32 µg/mL
[24]
  MIC: > 32 µg/mL
[25]
  MIC: > 32 µg/mL
[26]
  MIC: ≤ 0.5 µg/mL
[27]
  MIC: ≤ 0.5 µg/mL
[28]
  MIC: > 32 µg/mL
[29]
  MIC: > 32 µg/mL
[30]
  MIC: > 32 µg/mL
[31]
  MIC: ≤ 0.5 µg/mL
[32]
  MIC: ≤ 0.5 µg/mL
[33]
  MIC: 2 µg/mL (≈ 2.67 µM)
[34]
  MIC: > 32 µg/mL
[35]
  MIC: ≤ 0.5 µg/mL
